Measurements from publication PMC3110074 (ACS chemical neuroscience, 2011).
Read-outs that look alike come from different tables or passages of the source.

Experiments:
[1] = cited from earlier work
[2] = tested on: TH positive neurons in the SNpc; conditions: intraperitoneal injection; cited from earlier work
TYK2 = TYK2 (Homo sapiens, UniProt P29597); assay: Ambit kinase panel screen, TYK2; assay type: binding; conditions: suggested from Ambit panel at 3 μM
CYP P450 2D6 = CYP P450 2D6 (Homo sapiens, UniProt P10635); assay: P450 inhibition 2D6; assay type: in vitro ADME; conditions: read-out: IC50 CYP450 2D6
PDGFR-β = PDGFR-β (Homo sapiens, UniProt P09619); assay: Ambit kinase panel screen, PDGFR-β; assay type: binding; conditions: suggested from Ambit panel at 3 μM
[3] = Plasma protein binding, rat; assay type: in vitro ADME
KIT = KIT (Homo sapiens, UniProt P10721); assay: Ambit kinase panel screen, KIT; assay type: binding; conditions: suggested from Ambit panel at 3 μM
[4] = molecular target: monoamine oxidase B (MAO-B) (Homo sapiens, UniProt P27338); assay: MAO-B inhibition; assay type: biochemical; conditions: read-out: IC50 MAO-B
[5] = tested on: p-c-jun in substantia nigra tissue lysate; assay: ELISA for p-c-jun target modulation after MPTP; assay type: in vivo, C57BL/6J mice; conditions: MPTP-treated mice
In short: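 Male C57BL/6J mice (11 weeks, 25–30 g) got the test compound orally 30 min before the first of repeated i.p. MPTP-HCl doses given at 2 h intervals, and were killed 7 h after the first MPTP dose. SN nuclear extracts were made with protease and phosphatase inhibitors and protein was measured by BCA. Phospho-c-jun Ser63 in 30 μg protein was read by ELISA in duplicate against a recombinant p-c-jun standard curve. Groups were compared by two-tailed unpaired t test.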

[6] = tested on: p-c-jun in TH-positive neurons of the SNpc; assay: Immunohistochemistry for TH and p-c-jun after MPTP; assay type: in vivo, C57BL/6J mice; conditions: single oral dose 30 mg/kg, seven hr
In short: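 The test compound was given orally 30 min before repeated i.p. MPTP-HCl (2 h intervals) to male C57BL/6J mice, which were killed 7 h after the first MPTP dose; three mice per group. 16 μm SN sections (bregma −3.0) were incubated overnight at 4 °C with sheep anti-TH (1:50) and rabbit anti-p-c-jun Ser73 (1:100), then 2 h with Alexa 594/488 secondaries (1:500). DAPI was used for normalisation. TH+ neurons with nuclear p-c-jun were counted.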

CYP P450 2C8 = CYP P450 2C8 (Homo sapiens, UniProt P10632); assay: P450 inhibition 2C8; assay type: in vitro ADME; conditions: read-out: IC50 CYP450 2C8
[7] = tested on: striatal catecholamine levels; assay: Striatal dopamine, DOPAC and HVA levels after MPTP; assay type: in vivo, C57BL/6J mice; conditions: MPTP-treated mice, 30 mg/kg, 7 days
[8] = Microsomal stability, rat; assay type: in vitro ADME; conditions: rat liver microsomes
CYP P450 2E1 = CYP P450 2E1 (Homo sapiens, UniProt P05181); assay: P450 inhibition 2E1; assay type: in vitro ADME; conditions: read-out: IC50 CYP450 2E1
CYP P450 1A2 = CYP P450 1A2 (Homo sapiens, UniProt P05177); assay: P450 inhibition 1A2; assay type: in vitro ADME; conditions: read-out: IC50 CYP450 1A2
CYP P450 2B6 = CYP P450 2B6 (Homo sapiens, UniProt P20813); assay: P450 inhibition 2B6; assay type: in vitro ADME; conditions: read-out: IC50 CYP450 2B6
CYP P450 2A6 = CYP P450 2A6 (Homo sapiens, UniProt P11509); assay: P450 inhibition 2A6; assay type: in vitro ADME; conditions: read-out: IC50 CYP450 2A6
[9] = Plasma protein binding, mouse; assay type: in vitro ADME
CYP P450 2C9 = CYP P450 2C9 (Homo sapiens, UniProt P11712); conditions: read-out: IC50 CYP450 2C9
[10] = Plasma protein binding, human; assay type: in vitro ADME
KIT V559D = KIT V559D (Homo sapiens, UniProt P10721, V559D); assay: Ambit kinase panel screen, KIT V559D; assay type: binding; conditions: suggested from Ambit panel at 3 μM
[11] = tested on: c-jun phosphorylation in ventral midbrain; assay: Western blot for phospho-c-jun after MPTP; assay type: in vivo, C57BL/6J mice; conditions: MPTP-treated mice, 20 mg/kg oral
In short: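 Mice received the test compound orally 30 min before the first i.p. MPTP-HCl dose and were killed 7 h after that dose; two saline, three MPTP and two MPTP+compound mice. Ventral midbrain was dissected and lysed, and 30 μg nuclear-fraction protein was immunoblotted for phospho-c-jun.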

[12] = Mouse brain penetration time course; assay type: in vivo, C57Bl6 mice; conditions: mice, single oral dose 30 mg/kg
[13] = Plasma protein binding, monkey; assay type: in vitro ADME
[14] = molecular target: monoamine oxidase A (MAO-A) (Homo sapiens, UniProt P21397); assay: MAO-A inhibition; assay type: biochemical; conditions: read-out: IC50 MAO-A
Rat pharmacokinetics = assay type: in vivo, Sprague-Dawley rats; conditions: rats
In short: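 Sprague-Dawley rats (n = 3) were dosed 1 mg/kg i.v. or 2 mg/kg by oral gavage. Blood was drawn into EDTA at 5, 15 and 30 min and at 1, 2, 4, 6 and 8 h. Plasma proteins were precipitated with acetonitrile and the test compound quantified by LC-MS/MS. Noncompartmental analysis gave CL, oral bioavailability, Cmax, AUC, t1/2 and Vd.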

[15] = molecular target: Leucine Rich repeat Kinase 2 (LRRK2) (Homo sapiens, UniProt Q5S007); assay: LRRK2 inhibition; assay type: biochemical; conditions: up to 10 μM
P-glycoprotein (PGP) = P-glycoprotein (PGP) (Homo sapiens, UniProt P08183); assay: P-glycoprotein substrate assessment; assay type: in vitro ADME
[16] = Microsomal stability, mouse; assay type: in vitro ADME; conditions: mouse liver microsomes
CYP P450 2C19 = CYP P450 2C19 (Homo sapiens, UniProt P33261); conditions: read-out: IC50 CYP450 2C19
G2019S LRRK2 = G2019S LRRK2 (Homo sapiens, UniProt Q5S007, G2019S); assay: G2019S LRRK2 inhibition; assay type: biochemical; conditions: up to 10 μM
[17] = tested on: primary mesencephalic dopaminergic neurons exposed to MPP+; assay type: cell-based, Sprague Dawley rat; conditions: for neuroprotective effect (TH-positive neurons): 10 μM MPP+ for 48 hr
In short: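 Ventral mesencephalon from E14 Sprague-Dawley rat embryos was trypsinised (0.25%, 5 min, 37 °C) and triturated. Cells were plated at 200 000/well on poly-D-lysine/laminin in DMEM/10% HIFBS, then switched after 2 h to SATO selection medium for 5 days with daily changes. Test compound (10–1000 nM) was added 15 min before 10 μM MPP+, with 48 h at 37 °C/5% CO2. Cells were fixed in 4% PFA and TH+ neurons counted blinded. Four wells per concentration, three biological replicates; one-way ANOVA.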

CYP P450 3A4 = CYP P450 3A4 (Homo sapiens, UniProt P08684); conditions: read-out: IC50 CYP450 3A4
347 kinases = assay: Ambit kinase panel screen; assay type: binding; conditions: 3 μM
[18] = Microsomal stability, human; assay type: in vitro ADME; conditions: human liver microsomes
[19] = cited from earlier work; remark: listed apart in the source

CYP P450 2C9, sequence (P11712 whole entry): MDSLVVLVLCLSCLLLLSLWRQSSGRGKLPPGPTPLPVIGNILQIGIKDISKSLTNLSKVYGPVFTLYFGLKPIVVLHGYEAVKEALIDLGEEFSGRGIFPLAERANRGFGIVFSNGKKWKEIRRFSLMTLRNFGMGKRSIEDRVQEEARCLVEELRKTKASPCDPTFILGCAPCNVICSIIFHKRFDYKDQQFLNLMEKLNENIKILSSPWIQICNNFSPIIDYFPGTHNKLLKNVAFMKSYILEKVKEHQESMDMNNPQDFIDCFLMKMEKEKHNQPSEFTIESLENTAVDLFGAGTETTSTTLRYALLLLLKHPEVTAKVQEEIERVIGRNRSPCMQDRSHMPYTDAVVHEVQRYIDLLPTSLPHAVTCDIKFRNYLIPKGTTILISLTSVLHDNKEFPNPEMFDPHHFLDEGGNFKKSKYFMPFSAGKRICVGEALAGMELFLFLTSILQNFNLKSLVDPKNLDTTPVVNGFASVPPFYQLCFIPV
CYP P450 2E1, sequence (P05181 whole entry): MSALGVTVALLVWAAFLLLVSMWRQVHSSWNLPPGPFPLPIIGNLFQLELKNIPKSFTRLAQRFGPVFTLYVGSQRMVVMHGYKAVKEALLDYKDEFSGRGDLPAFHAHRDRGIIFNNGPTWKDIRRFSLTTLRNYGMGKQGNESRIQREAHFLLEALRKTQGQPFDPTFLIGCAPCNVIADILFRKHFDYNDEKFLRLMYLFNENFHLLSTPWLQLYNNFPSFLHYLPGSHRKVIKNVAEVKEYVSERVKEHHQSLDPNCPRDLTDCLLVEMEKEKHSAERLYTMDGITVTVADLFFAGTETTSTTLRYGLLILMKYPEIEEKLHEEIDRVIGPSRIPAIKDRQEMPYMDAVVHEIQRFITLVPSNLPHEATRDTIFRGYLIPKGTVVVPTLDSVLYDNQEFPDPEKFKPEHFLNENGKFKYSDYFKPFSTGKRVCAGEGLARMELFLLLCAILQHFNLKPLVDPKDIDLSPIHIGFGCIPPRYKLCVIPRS
G2019S LRRK2, sequence (Q5S007 whole entry G2019S): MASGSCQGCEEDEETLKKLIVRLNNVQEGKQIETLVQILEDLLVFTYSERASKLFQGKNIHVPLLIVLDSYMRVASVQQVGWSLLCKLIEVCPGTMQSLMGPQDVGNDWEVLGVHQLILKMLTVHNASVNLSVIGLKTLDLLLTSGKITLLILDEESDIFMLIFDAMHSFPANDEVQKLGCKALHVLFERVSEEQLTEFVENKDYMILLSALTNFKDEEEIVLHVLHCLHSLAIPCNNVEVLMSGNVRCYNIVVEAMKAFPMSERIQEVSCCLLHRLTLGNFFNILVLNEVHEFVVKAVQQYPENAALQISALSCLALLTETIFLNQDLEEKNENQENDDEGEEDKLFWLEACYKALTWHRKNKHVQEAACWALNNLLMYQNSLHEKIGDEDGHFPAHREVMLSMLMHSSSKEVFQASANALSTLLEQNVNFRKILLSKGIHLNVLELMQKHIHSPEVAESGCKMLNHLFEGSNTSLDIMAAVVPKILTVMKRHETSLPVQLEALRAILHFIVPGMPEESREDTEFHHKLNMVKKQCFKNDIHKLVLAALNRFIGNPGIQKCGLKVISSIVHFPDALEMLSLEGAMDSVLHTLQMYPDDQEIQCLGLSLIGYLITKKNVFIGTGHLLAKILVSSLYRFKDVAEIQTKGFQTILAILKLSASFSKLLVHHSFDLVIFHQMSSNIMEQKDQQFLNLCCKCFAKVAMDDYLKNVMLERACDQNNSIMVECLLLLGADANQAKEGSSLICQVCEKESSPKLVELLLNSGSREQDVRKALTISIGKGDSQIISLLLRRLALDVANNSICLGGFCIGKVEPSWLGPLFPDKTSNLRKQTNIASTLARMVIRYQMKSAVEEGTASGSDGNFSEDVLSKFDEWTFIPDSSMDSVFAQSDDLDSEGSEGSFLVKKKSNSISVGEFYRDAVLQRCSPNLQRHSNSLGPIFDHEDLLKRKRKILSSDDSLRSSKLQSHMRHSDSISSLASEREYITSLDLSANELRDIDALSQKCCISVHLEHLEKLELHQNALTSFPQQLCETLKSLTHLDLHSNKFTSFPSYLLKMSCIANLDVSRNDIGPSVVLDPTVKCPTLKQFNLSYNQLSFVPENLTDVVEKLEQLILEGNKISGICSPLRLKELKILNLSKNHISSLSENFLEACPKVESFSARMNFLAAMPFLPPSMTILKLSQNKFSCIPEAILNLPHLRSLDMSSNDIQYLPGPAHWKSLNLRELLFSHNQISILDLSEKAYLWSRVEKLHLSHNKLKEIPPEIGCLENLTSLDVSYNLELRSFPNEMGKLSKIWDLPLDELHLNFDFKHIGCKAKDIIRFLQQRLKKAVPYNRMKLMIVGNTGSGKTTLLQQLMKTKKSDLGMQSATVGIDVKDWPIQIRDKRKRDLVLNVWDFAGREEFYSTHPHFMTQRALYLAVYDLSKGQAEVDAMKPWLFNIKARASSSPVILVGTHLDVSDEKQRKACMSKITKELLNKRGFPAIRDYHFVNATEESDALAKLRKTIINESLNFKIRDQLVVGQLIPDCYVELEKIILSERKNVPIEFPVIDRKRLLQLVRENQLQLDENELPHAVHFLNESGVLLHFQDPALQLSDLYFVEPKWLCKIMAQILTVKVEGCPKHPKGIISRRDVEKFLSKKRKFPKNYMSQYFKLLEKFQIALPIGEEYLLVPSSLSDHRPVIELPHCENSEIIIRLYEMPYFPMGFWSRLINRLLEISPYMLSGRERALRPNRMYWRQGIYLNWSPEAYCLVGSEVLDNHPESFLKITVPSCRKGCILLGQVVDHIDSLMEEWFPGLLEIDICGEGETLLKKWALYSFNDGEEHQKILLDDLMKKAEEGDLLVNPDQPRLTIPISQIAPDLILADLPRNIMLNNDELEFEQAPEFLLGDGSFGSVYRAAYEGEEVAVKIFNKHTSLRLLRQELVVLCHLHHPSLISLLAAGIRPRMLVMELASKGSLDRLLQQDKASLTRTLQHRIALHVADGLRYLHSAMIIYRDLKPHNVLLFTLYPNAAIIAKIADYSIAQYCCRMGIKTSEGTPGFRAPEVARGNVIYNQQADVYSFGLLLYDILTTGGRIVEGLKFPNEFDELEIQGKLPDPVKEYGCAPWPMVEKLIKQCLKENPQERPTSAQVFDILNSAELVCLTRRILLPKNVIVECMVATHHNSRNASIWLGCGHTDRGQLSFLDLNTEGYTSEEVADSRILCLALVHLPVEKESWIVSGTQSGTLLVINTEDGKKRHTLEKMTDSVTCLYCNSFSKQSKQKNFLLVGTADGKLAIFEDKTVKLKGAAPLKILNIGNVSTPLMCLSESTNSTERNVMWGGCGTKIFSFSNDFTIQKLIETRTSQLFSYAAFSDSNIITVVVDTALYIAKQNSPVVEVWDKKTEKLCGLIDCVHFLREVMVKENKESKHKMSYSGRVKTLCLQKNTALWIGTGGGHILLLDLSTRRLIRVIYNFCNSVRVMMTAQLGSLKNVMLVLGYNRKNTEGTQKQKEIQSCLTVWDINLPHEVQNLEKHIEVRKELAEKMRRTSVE
monoamine oxidase A (MAO-A), sequence (P21397 whole entry, species assumed): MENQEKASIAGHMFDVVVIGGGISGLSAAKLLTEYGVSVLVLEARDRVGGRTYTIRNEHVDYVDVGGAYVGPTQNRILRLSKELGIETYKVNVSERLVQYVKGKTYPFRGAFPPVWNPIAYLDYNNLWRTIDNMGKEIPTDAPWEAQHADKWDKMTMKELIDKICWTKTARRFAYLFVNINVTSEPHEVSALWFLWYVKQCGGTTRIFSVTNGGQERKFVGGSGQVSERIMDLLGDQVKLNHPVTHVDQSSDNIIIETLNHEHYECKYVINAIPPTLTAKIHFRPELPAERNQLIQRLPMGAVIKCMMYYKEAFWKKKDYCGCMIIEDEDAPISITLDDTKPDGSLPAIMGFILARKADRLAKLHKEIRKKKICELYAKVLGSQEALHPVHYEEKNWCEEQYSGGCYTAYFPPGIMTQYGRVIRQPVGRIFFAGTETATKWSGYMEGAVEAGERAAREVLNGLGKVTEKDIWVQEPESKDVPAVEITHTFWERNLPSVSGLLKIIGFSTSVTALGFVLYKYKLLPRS
Leucine Rich repeat Kinase 2 (LRRK2), sequence (Q5S007 whole entry): as the sequence (Q5S007 whole entry G2019S) above, with S2019G counted along it
KIT V559D, sequence (P10721 26-976 V559D): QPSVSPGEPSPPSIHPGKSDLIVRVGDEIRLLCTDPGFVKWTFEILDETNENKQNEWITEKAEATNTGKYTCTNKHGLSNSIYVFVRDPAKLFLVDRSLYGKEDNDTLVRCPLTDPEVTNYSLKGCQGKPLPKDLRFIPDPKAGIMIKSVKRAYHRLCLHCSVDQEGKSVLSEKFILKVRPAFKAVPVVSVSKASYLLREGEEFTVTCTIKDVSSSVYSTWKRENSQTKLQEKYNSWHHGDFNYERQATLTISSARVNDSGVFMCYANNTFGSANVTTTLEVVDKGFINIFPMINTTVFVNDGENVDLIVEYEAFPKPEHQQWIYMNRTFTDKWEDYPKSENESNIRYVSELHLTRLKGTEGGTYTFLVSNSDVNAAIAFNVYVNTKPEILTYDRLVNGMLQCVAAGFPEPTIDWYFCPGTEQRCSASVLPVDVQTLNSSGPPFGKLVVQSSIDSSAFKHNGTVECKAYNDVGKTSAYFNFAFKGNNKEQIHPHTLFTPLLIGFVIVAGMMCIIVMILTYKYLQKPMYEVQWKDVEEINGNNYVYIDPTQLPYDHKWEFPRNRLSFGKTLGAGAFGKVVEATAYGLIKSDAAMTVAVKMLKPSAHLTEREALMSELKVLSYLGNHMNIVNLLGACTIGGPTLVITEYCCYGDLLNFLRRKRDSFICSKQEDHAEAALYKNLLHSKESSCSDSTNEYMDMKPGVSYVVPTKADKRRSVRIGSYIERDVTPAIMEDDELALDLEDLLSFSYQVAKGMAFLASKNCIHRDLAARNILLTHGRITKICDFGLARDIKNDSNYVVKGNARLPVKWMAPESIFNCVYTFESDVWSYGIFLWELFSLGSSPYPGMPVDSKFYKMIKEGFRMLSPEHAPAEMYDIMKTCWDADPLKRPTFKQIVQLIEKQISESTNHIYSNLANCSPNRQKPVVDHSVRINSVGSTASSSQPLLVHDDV
KIT, sequence (P10721 26-976): as the sequence (P10721 26-976 V559D) above, with D534V counted along it

## N[C@@H](Cc1ccc(O)c(O)c1)C(=O)O [L-DOPA, levodopa]
[1]
  initial response rates: ~90%

## Oc1c2ccccc2c2c3c(cccc13)N=N2 [SP600125]
[2]
  protection in the chronic MPTP mouse model: protective

## Cc1ccc(-c2ncn(-c3ccc(Nc4nccc(-c5cccc(N6CCOCC6)c5)n4)cc3)n2)cn1 [SR-3306]
TYK2
  Kd: < 1 µM
CYP P450 2D6
  IC50: > 50 µM
PDGFR-β
  Kd: < 1 µM
[3]
  plasma protein binding: 97%
KIT
  Kd: < 1 µM
[4]
  IC50: > 50 µM
[5]; 10 mg/kg oral
  p-c-jun levels in the ventral midbrain by ELISA: no effect
[5]; 20 mg/kg oral, p< 0.01
  p-c-jun levels in the ventral midbrain by ELISA: statistically significant reduction
[5]; 30 mg/kg oral, p < 0.001
  p-c-jun levels in the ventral midbrain by ELISA: statistically significant reduction
[6]
  number of p-c-jun positive cells compared to MPTP treated mice: dramatic decrease (four-fold)
CYP P450 2C8
  IC50: > 50 µM
[7]
  protection of striatal DOPAC levels: some protection
  protection of striatal dopamine levels: not able to demonstrate protection
  protection of striatal homovanillic acid (HVA) levels: not able to demonstrate protection
[8]
  microsomal stability: 30 min
CYP P450 2E1
  IC50: > 50 µM
CYP P450 1A2
  IC50: > 50 µM
CYP P450 2B6
  IC50: > 50 µM
CYP P450 2A6
  IC50: > 50 µM
[9]
  plasma protein binding: 86%
CYP P450 2C9
  IC50: > 50 µM
[10]
  plasma protein binding: 88%
KIT V559D
  Kd: < 1 µM
[11]
  phospho-c-jun signal by Western blot: decrease in the phospho-c-jun signal
[12]; 4 hr
  brain concentration: 3000 nM
[12]; 8 hr
  brain concentration above the >90% neuroprotective concentration: 7 fold
[12]; 24 hr
  brain concentration: 230 nM
[13]
  plasma protein binding: 96%
[14]
  IC50: > 50 µM
Rat pharmacokinetics; 1 mg/kg i.v.
  clearance rate: 14 mL/min/kg
Rat pharmacokinetics; 2 mg/kg p.o. vs 1 mg/kg i.v.
  oral bioavailability (%F): 31%
[15]
  inhibition of LRRK2: not inhibited
P-glycoprotein (PGP)
  P-glycoprotein (PGP) substrate: not a P-glycoprotein (PGP) substrate
[16]
  microsomal stability: 26 min
CYP P450 2C19
  IC50: > 50 µM
G2019S LRRK2
  inhibition of G2019S LRRK2: not inhibited
[17]; 300 nM
  neuroprotective effect (TH-positive neurons): greater than 90%
[17]; 1000 nM in the absence of MPP+
  effect on number of TH-positive neurons, compound alone: no effect compared to control
[17]; 1000 nM
  neuroprotective effect (TH-positive neurons): greater than 90%
CYP P450 3A4
  IC50: > 50 µM
347 kinases
  number of kinases with any hit: 35 out of the 347
[18]
  microsomal stability: 28 min

## C#CCN[C@@H]1CCc2ccccc21 [rasagiline]
[19]; 1 mg
  neuroprotective disease-modifying effects: possible disease-modifying effects
[19]; 2 mg dose, 1176 subjects
  neuroprotective disease-modifying effects: failed to show neuroprotective disease-modifying effects
